Assay results taken from ChEMBL document CHEMBL1275252, “First survey of metallo-beta-lactamases in clinical isolates of Pseudomonas aeruginosa in a German university hospital” (2010).
Converted amounts (≈) assume the structure as drawn.

System: Pseudomonas aeruginosa
Experiment: Antimicrobial activity against Pseudomonas aeruginosa isolate PA399 expressing VIM-2 beta-lactamase
Type: functional

Compound | MIC [µg/mL]
C[C@H]1[C@H](NC(=O)/C(=N\OC(C)(C)C(=O)O)c2csc(N)n2)C(=O)N1S(=O)(=O)O [AZTREONAM] | 16 (≈ 36.7 µM)
GENTAMICIN | > 16
NC[C@H]1O[C@H](O[C@H]2[C@H](O)[C@@H](O[C@H]3O[C@H](CO)[C@@H](O)[C@H](N)[C@H]3O)[C@H](N)C[C@@H]2N)[C@H](N)C[C@@H]1O [TOBRAMYCIN] | ≥ 16
C[C@@H](O)[C@H]1C(=O)N2C(C(=O)O)=C(S[C@@H]3CN[C@H](C(=O)N(C)C)C3)[C@H](C)[C@H]12 [MEROPENEM] | ≥ 16

System: Pseudomonas aeruginosa
Experiment: Antimicrobial activity against Pseudomonas aeruginosa isolate PA462 expressing VIM-2 beta-lactamase
Type: functional

Compound | MIC [µg/mL]
C[C@H]1[C@H](NC(=O)/C(=N\OC(C)(C)C(=O)O)c2csc(N)n2)C(=O)N1S(=O)(=O)O [AZTREONAM] | 16 (≈ 36.7 µM)
GENTAMICIN | > 16
NC[C@H]1O[C@H](O[C@H]2[C@H](O)[C@@H](O[C@H]3O[C@H](CO)[C@@H](O)[C@H](N)[C@H]3O)[C@H](N)C[C@@H]2N)[C@H](N)C[C@@H]1O [TOBRAMYCIN] | ≥ 16
C[C@@H](O)[C@H]1C(=O)N2C(C(=O)O)=C(S[C@@H]3CN[C@H](C(=O)N(C)C)C3)[C@H](C)[C@H]12 [MEROPENEM] | ≥ 16

System: Pseudomonas aeruginosa
Experiment: Antimicrobial activity against Pseudomonas aeruginosa isolate PA465 expressing VIM-2 beta-lactamase
Type: functional

Compound | MIC [µg/mL]
C[C@H]1[C@H](NC(=O)/C(=N\OC(C)(C)C(=O)O)c2csc(N)n2)C(=O)N1S(=O)(=O)O [AZTREONAM] | 16 (≈ 36.7 µM)
GENTAMICIN | > 16
NC[C@H]1O[C@H](O[C@H]2[C@H](O)[C@@H](O[C@H]3O[C@H](CO)[C@@H](O)[C@H](N)[C@H]3O)[C@H](N)C[C@@H]2N)[C@H](N)C[C@@H]1O [TOBRAMYCIN] | ≤ 1
C[C@@H](O)[C@H]1C(=O)N2C(C(=O)O)=C(S[C@@H]3CN[C@H](C(=O)N(C)C)C3)[C@H](C)[C@H]12 [MEROPENEM] | ≥ 16

System: Pseudomonas aeruginosa
Experiment: Antimicrobial activity against Pseudomonas aeruginosa isolate PA469 expressing VIM-2 beta-lactamase
Type: functional

Compound | MIC [µg/mL]
C[C@H]1[C@H](NC(=O)/C(=N\OC(C)(C)C(=O)O)c2csc(N)n2)C(=O)N1S(=O)(=O)O [AZTREONAM] | 16 (≈ 36.7 µM)
GENTAMICIN | > 16
NC[C@H]1O[C@H](O[C@H]2[C@H](O)[C@@H](O[C@H]3O[C@H](CO)[C@@H](O)[C@H](N)[C@H]3O)[C@H](N)C[C@@H]2N)[C@H](N)C[C@@H]1O [TOBRAMYCIN] | ≥ 16
C[C@@H](O)[C@H]1C(=O)N2C(C(=O)O)=C(S[C@@H]3CN[C@H](C(=O)N(C)C)C3)[C@H](C)[C@H]12 [MEROPENEM] | ≥ 16

System: Pseudomonas aeruginosa
Experiment: Antimicrobial activity against Pseudomonas aeruginosa isolate PA475 expressing VIM-2 beta-lactamase
Type: functional

Compound | MIC [µg/mL]
C[C@H]1[C@H](NC(=O)/C(=N\OC(C)(C)C(=O)O)c2csc(N)n2)C(=O)N1S(=O)(=O)O [AZTREONAM] | 16 (≈ 36.7 µM)
GENTAMICIN | > 16
NC[C@H]1O[C@H](O[C@H]2[C@H](O)[C@@H](O[C@H]3O[C@H](CO)[C@@H](O)[C@H](N)[C@H]3O)[C@H](N)C[C@@H]2N)[C@H](N)C[C@@H]1O [TOBRAMYCIN] | ≥ 16
C[C@@H](O)[C@H]1C(=O)N2C(C(=O)O)=C(S[C@@H]3CN[C@H](C(=O)N(C)C)C3)[C@H](C)[C@H]12 [MEROPENEM] | ≥ 16

System: Pseudomonas aeruginosa
Experiment: Antimicrobial activity against Pseudomonas aeruginosa isolate PA477 expressing VIM-2 beta-lactamase
Type: functional

Compound | MIC [µg/mL]
C[C@H]1[C@H](NC(=O)/C(=N\OC(C)(C)C(=O)O)c2csc(N)n2)C(=O)N1S(=O)(=O)O [AZTREONAM] | 16 (≈ 36.7 µM)
GENTAMICIN | > 16
NC[C@H]1O[C@H](O[C@H]2[C@H](O)[C@@H](O[C@H]3O[C@H](CO)[C@@H](O)[C@H](N)[C@H]3O)[C@H](N)C[C@@H]2N)[C@H](N)C[C@@H]1O [TOBRAMYCIN] | ≥ 16
C[C@@H](O)[C@H]1C(=O)N2C(C(=O)O)=C(S[C@@H]3CN[C@H](C(=O)N(C)C)C3)[C@H](C)[C@H]12 [MEROPENEM] | ≥ 16

System: Pseudomonas aeruginosa
Experiment: Antimicrobial activity against Pseudomonas aeruginosa isolate PA481 expressing VIM-2 beta-lactamase
Type: functional

Compound | MIC [µg/mL]
C[C@H]1[C@H](NC(=O)/C(=N\OC(C)(C)C(=O)O)c2csc(N)n2)C(=O)N1S(=O)(=O)O [AZTREONAM] | 16 (≈ 36.7 µM)
GENTAMICIN | > 16
NC[C@H]1O[C@H](O[C@H]2[C@H](O)[C@@H](O[C@H]3O[C@H](CO)[C@@H](O)[C@H](N)[C@H]3O)[C@H](N)C[C@@H]2N)[C@H](N)C[C@@H]1O [TOBRAMYCIN] | ≥ 16
C[C@@H](O)[C@H]1C(=O)N2C(C(=O)O)=C(S[C@@H]3CN[C@H](C(=O)N(C)C)C3)[C@H](C)[C@H]12 [MEROPENEM] | ≥ 16

System: Pseudomonas aeruginosa
Experiment: Antimicrobial activity against Pseudomonas aeruginosa isolate PA500 expressing VIM-1 beta-lactamase
Type: functional

Compound | MIC [µg/mL]
C[C@H]1[C@H](NC(=O)/C(=N\OC(C)(C)C(=O)O)c2csc(N)n2)C(=O)N1S(=O)(=O)O [AZTREONAM] | 4 (≈ 9.19 µM)
GENTAMICIN | > 16
NC[C@H]1O[C@H](O[C@H]2[C@H](O)[C@@H](O[C@H]3O[C@H](CO)[C@@H](O)[C@H](N)[C@H]3O)[C@H](N)C[C@@H]2N)[C@H](N)C[C@@H]1O [TOBRAMYCIN] | 8 (≈ 17.1 µM)
C[C@@H](O)[C@H]1C(=O)N2C(C(=O)O)=C(S[C@@H]3CN[C@H](C(=O)N(C)C)C3)[C@H](C)[C@H]12 [MEROPENEM] | ≥ 16

System: Pseudomonas aeruginosa
Experiment: Antimicrobial activity against Pseudomonas aeruginosa isolate PA510 expressing VIM-2 beta-lactamase
Type: functional

Compound | MIC [µg/mL]
C[C@H]1[C@H](NC(=O)/C(=N\OC(C)(C)C(=O)O)c2csc(N)n2)C(=O)N1S(=O)(=O)O [AZTREONAM] | ≥ 64
GENTAMICIN | > 16
NC[C@H]1O[C@H](O[C@H]2[C@H](O)[C@@H](O[C@H]3O[C@H](CO)[C@@H](O)[C@H](N)[C@H]3O)[C@H](N)C[C@@H]2N)[C@H](N)C[C@@H]1O [TOBRAMYCIN] | ≥ 16
C[C@@H](O)[C@H]1C(=O)N2C(C(=O)O)=C(S[C@@H]3CN[C@H](C(=O)N(C)C)C3)[C@H](C)[C@H]12 [MEROPENEM] | ≥ 16

System: Pseudomonas aeruginosa
Experiment: Antimicrobial activity against metallo-beta-lactamase-negative Pseudomonas aeruginosa isolate PA459
Type: functional
In short: (§1)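 MBL-negative clinical P. aeruginosa isolates with reduced imipenem susceptibility, collected at the study hospital, some from cystic fibrosis patients. Species identity was confirmed by automated Gram-negative identification card. MIC was read in μg/ml.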

Compound | MIC [µg/mL]
C[C@H]1[C@H](NC(=O)/C(=N\OC(C)(C)C(=O)O)c2csc(N)n2)C(=O)N1S(=O)(=O)O [AZTREONAM] | 16 (≈ 36.7 µM)
GENTAMICIN | 1
NC[C@H]1O[C@H](O[C@H]2[C@H](O)[C@@H](O[C@H]3O[C@H](CO)[C@@H](O)[C@H](N)[C@H]3O)[C@H](N)C[C@@H]2N)[C@H](N)C[C@@H]1O [TOBRAMYCIN] | 1 (≈ 2.14 µM)
C[C@@H](O)[C@H]1C(=O)N2C(C(=O)O)=C(S[C@@H]3CN[C@H](C(=O)N(C)C)C3)[C@H](C)[C@H]12 [MEROPENEM] | 8 (≈ 20.9 µM)

System: Pseudomonas aeruginosa
Experiment: Antimicrobial activity against metallo-beta-lactamase-negative Pseudomonas aeruginosa isolate PA460
Type: functional

Compound | MIC [µg/mL]
C[C@H]1[C@H](NC(=O)/C(=N\OC(C)(C)C(=O)O)c2csc(N)n2)C(=O)N1S(=O)(=O)O [AZTREONAM] | 16 (≈ 36.7 µM)
GENTAMICIN | > 16
NC[C@H]1O[C@H](O[C@H]2[C@H](O)[C@@H](O[C@H]3O[C@H](CO)[C@@H](O)[C@H](N)[C@H]3O)[C@H](N)C[C@@H]2N)[C@H](N)C[C@@H]1O [TOBRAMYCIN] | ≥ 16
C[C@@H](O)[C@H]1C(=O)N2C(C(=O)O)=C(S[C@@H]3CN[C@H](C(=O)N(C)C)C3)[C@H](C)[C@H]12 [MEROPENEM] | 8 (≈ 20.9 µM)

System: Pseudomonas aeruginosa
Experiment: Antimicrobial activity against metallo-beta-lactamase-negative Pseudomonas aeruginosa isolate PA479
Type: functional

Compound | MIC [µg/mL]
C[C@H]1[C@H](NC(=O)/C(=N\OC(C)(C)C(=O)O)c2csc(N)n2)C(=O)N1S(=O)(=O)O [AZTREONAM] | 32 (≈ 73.5 µM)
GENTAMICIN | > 16
NC[C@H]1O[C@H](O[C@H]2[C@H](O)[C@@H](O[C@H]3O[C@H](CO)[C@@H](O)[C@H](N)[C@H]3O)[C@H](N)C[C@@H]2N)[C@H](N)C[C@@H]1O [TOBRAMYCIN] | ≥ 16
C[C@@H](O)[C@H]1C(=O)N2C(C(=O)O)=C(S[C@@H]3CN[C@H](C(=O)N(C)C)C3)[C@H](C)[C@H]12 [MEROPENEM] | ≥ 16

System: Pseudomonas aeruginosa
Experiment: Antimicrobial activity against metallo-beta-lactamase-negative Pseudomonas aeruginosa isolate PA483
Type: functional

Compound | MIC [µg/mL]
C[C@H]1[C@H](NC(=O)/C(=N\OC(C)(C)C(=O)O)c2csc(N)n2)C(=O)N1S(=O)(=O)O [AZTREONAM] | 64 (≈ 147 µM)
GENTAMICIN | 1
NC[C@H]1O[C@H](O[C@H]2[C@H](O)[C@@H](O[C@H]3O[C@H](CO)[C@@H](O)[C@H](N)[C@H]3O)[C@H](N)C[C@@H]2N)[C@H](N)C[C@@H]1O [TOBRAMYCIN] | 1 (≈ 2.14 µM)
C[C@@H](O)[C@H]1C(=O)N2C(C(=O)O)=C(S[C@@H]3CN[C@H](C(=O)N(C)C)C3)[C@H](C)[C@H]12 [MEROPENEM] | ≥ 16

System: Pseudomonas aeruginosa
Experiment: Antimicrobial activity against metallo-beta-lactamase-negative Pseudomonas aeruginosa isolate PA494
Type: functional

Compound | MIC [µg/mL]
C[C@H]1[C@H](NC(=O)/C(=N\OC(C)(C)C(=O)O)c2csc(N)n2)C(=O)N1S(=O)(=O)O [AZTREONAM] | 16 (≈ 36.7 µM)
GENTAMICIN | 8
NC[C@H]1O[C@H](O[C@H]2[C@H](O)[C@@H](O[C@H]3O[C@H](CO)[C@@H](O)[C@H](N)[C@H]3O)[C@H](N)C[C@@H]2N)[C@H](N)C[C@@H]1O [TOBRAMYCIN] | 1 (≈ 2.14 µM)
C[C@@H](O)[C@H]1C(=O)N2C(C(=O)O)=C(S[C@@H]3CN[C@H](C(=O)N(C)C)C3)[C@H](C)[C@H]12 [MEROPENEM] | 8 (≈ 20.9 µM)

System: Pseudomonas aeruginosa
Experiment: Antimicrobial activity against metallo-beta-lactamase-negative Pseudomonas aeruginosa isolate PA507
Type: functional
In short: as §1

Compound | MIC [µg/mL]
C[C@H]1[C@H](NC(=O)/C(=N\OC(C)(C)C(=O)O)c2csc(N)n2)C(=O)N1S(=O)(=O)O [AZTREONAM] | 16 (≈ 36.7 µM)
GENTAMICIN | > 16
NC[C@H]1O[C@H](O[C@H]2[C@H](O)[C@@H](O[C@H]3O[C@H](CO)[C@@H](O)[C@H](N)[C@H]3O)[C@H](N)C[C@@H]2N)[C@H](N)C[C@@H]1O [TOBRAMYCIN] | 1 (≈ 2.14 µM)
C[C@@H](O)[C@H]1C(=O)N2C(C(=O)O)=C(S[C@@H]3CN[C@H](C(=O)N(C)C)C3)[C@H](C)[C@H]12 [MEROPENEM] | 4 (≈ 10.4 µM)

System: Pseudomonas aeruginosa
Experiment: Antimicrobial activity against metallo-beta-lactamase-negative Pseudomonas aeruginosa isolate PA509
Type: functional

Compound | MIC [µg/mL]
C[C@H]1[C@H](NC(=O)/C(=N\OC(C)(C)C(=O)O)c2csc(N)n2)C(=O)N1S(=O)(=O)O [AZTREONAM] | 8 (≈ 18.4 µM)
GENTAMICIN | > 16
NC[C@H]1O[C@H](O[C@H]2[C@H](O)[C@@H](O[C@H]3O[C@H](CO)[C@@H](O)[C@H](N)[C@H]3O)[C@H](N)C[C@@H]2N)[C@H](N)C[C@@H]1O [TOBRAMYCIN] | ≥ 16
C[C@@H](O)[C@H]1C(=O)N2C(C(=O)O)=C(S[C@@H]3CN[C@H](C(=O)N(C)C)C3)[C@H](C)[C@H]12 [MEROPENEM] | ≥ 16
